Article PMC3184254 (Nature Chemical Biology, 2011)
Where two headings read alike, the source gives them in different places.

Tests used:
M4 = M4 (Homo sapiens, UniProt P08173); assay: M4 functional assay; type: cell-based
M2 = M2 (Homo sapiens, UniProt P08172); assay: M2 functional assay; type: cell-based
SUV39H2 = SUV39H2 (Homo sapiens, UniProt Q9H5I1); assay: SAHH-coupled assay, SUV39H2; type: biochemical
Method in brief: (§1)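 A fluorescence-based coupled assay used S-adenosyl-L-homocysteine hydrolase to follow conversion of cofactor SAM to SAH by the methyltransferase. IC50 values are the average of at least two separate experiments.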

M1 = M1 (Homo sapiens, UniProt P11229); assay: M1 functional assay; type: cell-based
PRMT1 = PRMT1 (Homo sapiens, UniProt Q99873); assay: BPS Bioscience assay, PRMT1; type: biochemical
[1] = system: H3K9me2 levels in MDA-MB-231 cells; assay: H3K9me2 in-cell western, MDA-MB-231; type: cell-based, human
adrenergic α1A receptor = adrenergic α1A receptor (Rattus norvegicus, UniProt P43140); assay: Ricerca Selectivity Panel, adrenergic α1A; type: binding
panel of 24 kinases = assay: Kinase selectivity panel; type: biochemical; conditions: at 1 μM; 24 kinases
[2] = system: H3K9me2 levels in J1 mES cells; assay: Cellular potency; type: cell-based; conditions: Mus musculus, 48 h, read-out: IC50 cellular potency
SETD7 = biological target: T1, SETD7 (Homo sapiens, UniProt Q8WTS6); assay: SAHH-coupled assay, SETD7; type: biochemical
T1 sequence (Q8WTS6 1-366): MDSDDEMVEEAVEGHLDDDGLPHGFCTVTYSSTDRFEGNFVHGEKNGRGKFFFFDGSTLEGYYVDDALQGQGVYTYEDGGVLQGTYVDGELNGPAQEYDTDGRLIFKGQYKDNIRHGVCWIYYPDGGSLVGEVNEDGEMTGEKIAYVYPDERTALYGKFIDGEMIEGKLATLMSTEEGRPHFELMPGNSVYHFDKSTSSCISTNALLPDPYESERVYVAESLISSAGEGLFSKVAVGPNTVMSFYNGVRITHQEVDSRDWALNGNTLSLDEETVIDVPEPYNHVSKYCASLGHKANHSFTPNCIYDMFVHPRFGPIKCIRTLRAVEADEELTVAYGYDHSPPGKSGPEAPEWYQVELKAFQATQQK
Method in brief: as §1

[3] = Mouse drug metabolism and pharmacokinetic studies; type: in vivo; conditions: intravenous, oral or intraperitoneal administration
[4] = system: histone marks in MDA-MB-231 cells; assay: Quantitative MS analysis of histone modifications; type: cell-based, human; conditions: 1 μM for 48 h
Method in brief: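 MDA-MB-231 cells were treated at 1 µM for 48 h. Histones were acid-extracted, derivatized with propionic anhydride and digested with trypsin. Mock and treated samples carried D0 or D5 propionyl labels. Peptides were analysed by LC-MS/MS on an Orbitrap, with all data manually verified.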

PRMT3 = PRMT3 (Homo sapiens, UniProt O60678); assay: SAHH-coupled assay, PRMT3; type: biochemical
Method in brief: as §1

adrenergic α1B receptor = adrenergic α1B receptor (Rattus norvegicus, UniProt P15823); assay: Ricerca Selectivity Panel, adrenergic α1B; type: binding
MDA-MB-231 cells = assay: Clonogenicity assay, MDA-MB-231; type: cell-based, human
G9a = biological target: T2, G9a (Homo sapiens, UniProt Q96KQ7); assay: Endoproteinase-coupled microfluidic capillary electrophoresis; type: biochemical
T2 sequence (Q96KQ7 1-1210): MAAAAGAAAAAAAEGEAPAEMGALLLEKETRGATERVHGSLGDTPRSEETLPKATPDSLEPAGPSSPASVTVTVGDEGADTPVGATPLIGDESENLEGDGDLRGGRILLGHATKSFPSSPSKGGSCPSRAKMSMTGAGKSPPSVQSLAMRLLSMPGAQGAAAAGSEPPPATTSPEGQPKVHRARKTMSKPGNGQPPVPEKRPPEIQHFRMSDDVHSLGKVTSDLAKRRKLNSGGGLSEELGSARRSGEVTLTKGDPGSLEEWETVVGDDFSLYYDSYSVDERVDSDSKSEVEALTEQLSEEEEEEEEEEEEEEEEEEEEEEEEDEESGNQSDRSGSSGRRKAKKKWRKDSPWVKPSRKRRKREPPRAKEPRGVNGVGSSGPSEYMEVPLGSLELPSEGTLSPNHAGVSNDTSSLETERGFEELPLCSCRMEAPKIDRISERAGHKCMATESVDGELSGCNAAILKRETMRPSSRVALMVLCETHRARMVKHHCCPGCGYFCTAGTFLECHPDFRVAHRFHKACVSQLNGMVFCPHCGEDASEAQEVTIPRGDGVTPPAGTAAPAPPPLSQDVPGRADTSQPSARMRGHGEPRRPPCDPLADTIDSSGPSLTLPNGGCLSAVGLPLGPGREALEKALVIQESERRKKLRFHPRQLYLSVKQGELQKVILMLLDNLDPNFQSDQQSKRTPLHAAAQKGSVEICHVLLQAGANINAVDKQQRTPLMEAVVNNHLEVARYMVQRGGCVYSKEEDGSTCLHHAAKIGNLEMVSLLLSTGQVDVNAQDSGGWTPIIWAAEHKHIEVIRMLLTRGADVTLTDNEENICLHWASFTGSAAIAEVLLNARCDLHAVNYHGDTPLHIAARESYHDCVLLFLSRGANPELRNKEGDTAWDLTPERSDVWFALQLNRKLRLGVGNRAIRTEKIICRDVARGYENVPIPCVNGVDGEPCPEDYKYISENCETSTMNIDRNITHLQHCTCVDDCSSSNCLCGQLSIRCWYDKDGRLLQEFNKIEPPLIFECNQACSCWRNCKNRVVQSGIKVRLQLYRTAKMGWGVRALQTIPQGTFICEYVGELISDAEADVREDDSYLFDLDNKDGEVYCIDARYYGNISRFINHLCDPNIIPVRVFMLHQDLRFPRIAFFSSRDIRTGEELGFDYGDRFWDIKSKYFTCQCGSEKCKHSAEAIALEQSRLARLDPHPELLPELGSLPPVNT

[5] = Stability in cell media with or without cells; type: in vitro ADME; conditions: with or without MCF7, U2OS or H1299 cells, two types of cell media, 65 h

Chain of SUV39H2 (Q9H5I1 whole entry, species assumed): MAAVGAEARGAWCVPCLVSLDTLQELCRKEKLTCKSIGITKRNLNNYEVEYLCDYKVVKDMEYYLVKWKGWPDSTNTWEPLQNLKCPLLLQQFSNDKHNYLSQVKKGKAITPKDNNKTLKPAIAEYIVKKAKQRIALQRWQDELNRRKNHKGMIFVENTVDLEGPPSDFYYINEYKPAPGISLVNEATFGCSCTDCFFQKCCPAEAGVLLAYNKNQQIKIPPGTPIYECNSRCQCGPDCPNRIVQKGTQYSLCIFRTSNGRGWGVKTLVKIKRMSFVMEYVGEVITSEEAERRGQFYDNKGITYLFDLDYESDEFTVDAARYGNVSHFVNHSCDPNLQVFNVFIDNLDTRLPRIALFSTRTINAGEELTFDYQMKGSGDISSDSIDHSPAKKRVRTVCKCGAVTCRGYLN
Chain of PRMT3 (O60678 whole entry, species assumed): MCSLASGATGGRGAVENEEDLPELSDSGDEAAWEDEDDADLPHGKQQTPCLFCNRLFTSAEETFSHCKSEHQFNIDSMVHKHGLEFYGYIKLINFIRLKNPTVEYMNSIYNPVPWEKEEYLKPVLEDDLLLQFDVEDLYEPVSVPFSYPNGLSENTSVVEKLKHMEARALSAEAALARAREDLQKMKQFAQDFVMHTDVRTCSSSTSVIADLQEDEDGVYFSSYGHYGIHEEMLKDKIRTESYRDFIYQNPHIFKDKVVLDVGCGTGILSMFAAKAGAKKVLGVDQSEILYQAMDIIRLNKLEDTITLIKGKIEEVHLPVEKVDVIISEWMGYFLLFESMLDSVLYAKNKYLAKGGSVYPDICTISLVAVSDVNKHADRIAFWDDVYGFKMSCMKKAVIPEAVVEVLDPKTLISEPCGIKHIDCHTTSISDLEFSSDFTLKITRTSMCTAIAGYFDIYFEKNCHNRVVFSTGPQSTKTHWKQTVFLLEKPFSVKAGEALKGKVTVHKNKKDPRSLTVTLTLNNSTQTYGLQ
Chain of PRMT1 (Q99873 whole entry, species assumed): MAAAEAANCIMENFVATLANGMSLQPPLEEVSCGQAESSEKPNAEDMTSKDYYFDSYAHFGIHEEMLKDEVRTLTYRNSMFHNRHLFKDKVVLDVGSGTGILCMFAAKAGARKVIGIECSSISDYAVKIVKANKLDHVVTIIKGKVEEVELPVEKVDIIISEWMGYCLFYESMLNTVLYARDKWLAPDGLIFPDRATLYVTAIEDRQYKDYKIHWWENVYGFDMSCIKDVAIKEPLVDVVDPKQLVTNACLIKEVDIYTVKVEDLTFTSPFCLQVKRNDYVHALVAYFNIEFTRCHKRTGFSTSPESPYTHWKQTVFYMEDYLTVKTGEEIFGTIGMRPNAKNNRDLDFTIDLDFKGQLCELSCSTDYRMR
Chain of adrenergic α1A receptor (P43140 whole entry): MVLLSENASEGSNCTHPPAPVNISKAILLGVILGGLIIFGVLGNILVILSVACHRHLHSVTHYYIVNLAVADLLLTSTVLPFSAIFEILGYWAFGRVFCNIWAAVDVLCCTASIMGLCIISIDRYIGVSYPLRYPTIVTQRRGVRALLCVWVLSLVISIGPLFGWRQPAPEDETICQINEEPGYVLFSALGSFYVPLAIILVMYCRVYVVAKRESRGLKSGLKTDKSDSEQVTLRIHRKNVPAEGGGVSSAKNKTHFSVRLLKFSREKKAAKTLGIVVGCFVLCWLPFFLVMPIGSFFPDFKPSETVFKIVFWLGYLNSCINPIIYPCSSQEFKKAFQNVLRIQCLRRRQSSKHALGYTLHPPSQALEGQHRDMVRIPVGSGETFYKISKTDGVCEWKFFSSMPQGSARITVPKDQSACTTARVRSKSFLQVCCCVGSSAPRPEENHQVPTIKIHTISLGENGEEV
Chain of M1 (P11229 whole entry): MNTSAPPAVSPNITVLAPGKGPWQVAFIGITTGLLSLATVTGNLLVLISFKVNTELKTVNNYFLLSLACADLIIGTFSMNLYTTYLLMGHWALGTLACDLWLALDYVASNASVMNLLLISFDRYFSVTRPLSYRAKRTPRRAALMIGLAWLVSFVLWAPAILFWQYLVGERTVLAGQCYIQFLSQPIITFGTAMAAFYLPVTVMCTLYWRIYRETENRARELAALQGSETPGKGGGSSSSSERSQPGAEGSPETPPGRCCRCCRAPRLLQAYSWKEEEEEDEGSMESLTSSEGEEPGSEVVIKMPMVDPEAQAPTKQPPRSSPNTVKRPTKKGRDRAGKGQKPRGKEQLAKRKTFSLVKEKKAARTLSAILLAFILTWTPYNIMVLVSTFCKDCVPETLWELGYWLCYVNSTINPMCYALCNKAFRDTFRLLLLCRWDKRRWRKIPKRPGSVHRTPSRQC
Chain of M2 (P08172 whole entry): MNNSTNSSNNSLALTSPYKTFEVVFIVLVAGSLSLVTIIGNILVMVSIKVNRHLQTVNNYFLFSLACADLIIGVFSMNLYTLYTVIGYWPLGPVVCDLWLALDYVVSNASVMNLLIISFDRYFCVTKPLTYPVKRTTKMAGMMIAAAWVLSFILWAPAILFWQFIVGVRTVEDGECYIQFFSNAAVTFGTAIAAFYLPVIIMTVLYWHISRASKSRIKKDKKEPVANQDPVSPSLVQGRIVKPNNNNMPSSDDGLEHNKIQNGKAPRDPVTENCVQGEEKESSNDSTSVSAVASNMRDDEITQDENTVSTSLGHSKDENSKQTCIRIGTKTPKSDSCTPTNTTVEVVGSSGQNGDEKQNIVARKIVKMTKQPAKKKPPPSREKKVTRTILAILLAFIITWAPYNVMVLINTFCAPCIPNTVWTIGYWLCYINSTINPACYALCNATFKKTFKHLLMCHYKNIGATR
Chain of adrenergic α1B receptor (P15823 whole entry): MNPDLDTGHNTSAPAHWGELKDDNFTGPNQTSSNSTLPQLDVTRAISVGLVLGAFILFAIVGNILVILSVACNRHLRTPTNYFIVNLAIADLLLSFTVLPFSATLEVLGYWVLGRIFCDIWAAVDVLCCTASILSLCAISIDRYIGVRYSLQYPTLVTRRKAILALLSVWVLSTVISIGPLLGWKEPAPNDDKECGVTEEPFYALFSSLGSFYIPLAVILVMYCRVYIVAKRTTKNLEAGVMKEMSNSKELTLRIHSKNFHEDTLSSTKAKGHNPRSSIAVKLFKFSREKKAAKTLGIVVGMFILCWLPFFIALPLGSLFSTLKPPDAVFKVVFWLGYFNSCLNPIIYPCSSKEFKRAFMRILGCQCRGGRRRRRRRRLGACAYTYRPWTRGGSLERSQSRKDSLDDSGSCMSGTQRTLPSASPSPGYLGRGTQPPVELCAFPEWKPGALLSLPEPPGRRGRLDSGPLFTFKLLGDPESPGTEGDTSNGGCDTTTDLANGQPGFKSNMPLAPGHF
Chain of M4 (P08173 whole entry): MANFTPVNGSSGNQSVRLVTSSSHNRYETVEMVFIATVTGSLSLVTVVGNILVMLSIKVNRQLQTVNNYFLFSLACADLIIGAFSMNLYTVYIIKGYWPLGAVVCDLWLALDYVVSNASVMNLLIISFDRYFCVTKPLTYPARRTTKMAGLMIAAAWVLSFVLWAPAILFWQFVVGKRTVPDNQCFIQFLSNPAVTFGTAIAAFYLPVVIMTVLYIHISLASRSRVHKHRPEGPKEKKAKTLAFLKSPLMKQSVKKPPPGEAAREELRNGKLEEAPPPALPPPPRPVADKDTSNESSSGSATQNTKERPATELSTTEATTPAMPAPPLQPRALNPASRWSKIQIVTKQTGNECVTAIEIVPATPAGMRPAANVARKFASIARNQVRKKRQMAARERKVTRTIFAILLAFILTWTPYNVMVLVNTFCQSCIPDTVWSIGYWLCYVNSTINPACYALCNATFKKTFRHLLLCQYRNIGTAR

COc1cc2c(NC3CCN(C(C)C)CC3)nc(C3CCCCC3)nc2cc1OCCCN1CCCC1 [UNC0638]
IC50 (M4): > 10000 nM
IC50 (M2): 480 ± 10 nM
IC50 (SUV39H2): > 10000 nM
IC50 (SUV39H2; SAHH-coupled assay): inactive
IC50 (M1): > 10000 nM
IC50 (PRMT1): > 10000 nM
IC50 (PRMT1; assay results from BPS Bioscience): inactive
IC90 ([1]; Homo sapiens, MDA-MB-231, read-out: IC90 for reduction of H3K9me2 levels): 250 nM
cellular H3K9me2 levels after 4 d ([1]; MDA-MB-231 cells, 250 or 500 nM): equal or very close to those of G9a and GLP knockdown cells
IC50 ([1]; read-out: IC50 for reduction of H3K9me2 levels, MDA-MB-231 cells, 48 h exposure, in-cell western): 80 nM
inhibition at 1 µM (adrenergic α1A receptor): 90%
inhibition (panel of 24 kinases): < 10%
IC50 [2]: 138 nM
IC50 (SETD7): > 10000 nM
IC50 (SETD7; SAHH-coupled assay): inactive
clearance [3]: high
half-life [3]: short
volume distribution [3]: high
levels of H3K9me2 by quantitative MS [4]: considerably lower
levels of H3K9me3 by quantitative MS [4]: remained constant
levels of H3K14ac by quantitative MS [4]: doubled
IC50 (PRMT3): > 10000 nM
IC50 (PRMT3; SAHH-coupled assay): inactive
inhibition at 1 µM (adrenergic α1B receptor): 69%
clonogenicity (MDA-MB-231 cells): much less effect
mechanism of action versus peptide substrate (G9a; Km of the peptide increased linearly with UNC0638 concentration): competitive with the peptide substrate
mechanism of action versus cofactor SAM (G9a; apparent Km of SAM remained constant): noncompetitive with cofactor SAM
stability in cell media [5]: did not produce degradation products
